Data on 15 molecules can be found in ChEMBL document CHEMBL1149129, “Design and synthesis of 3'- and 5'-O-(3-benzenesulfonylfuroxan-4-yl)-2'-deoxyuridines: biological evaluation as hybrid nitric oxide donor-nucleoside anticancer agents” (2004).

Experiment [1] concerns 143B. Briefly: In vitro cell cytotoxicity was determined against 143B cell line. It is filed as functional. The settings on record: Homo sapiens. In outline: (§1)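 Human 143B or 143B-LTK cells were grown in complete MEME with 10% FBS and seeded at 8×10^2 cells/well. After 24 h at 37 °C in 5% CO2, compound in medium was added and cells were incubated 3 days. Viability was read by MTT (4 h), with formazan dissolved in DMSO and A540 corrected for blanks. CC50 is the concentration cutting A540 to 50% of control (mean, n = 6).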

Experiment [2] relates to 143B. Briefly: In vitro cell cytotoxicity was determined against 143B-LTK cell line. It is filed as functional. As to conditions: Homo sapiens. In outline: as §1
The next experiment relates to EMT6. Briefly: In vitro cell cytotoxicity was determined against EMT-6 cell line. Format: functional. As to conditions: Mus musculus. An outline of the steps:
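Murine EMT-6 cells in complete Waymouth medium with 12.5% FBS were plated at 8×10^2 cells/well and preincubated 24 h (37 °C, 5% CO2). Compound in medium was then given for 3 days. MTT reduction was measured over 4 h, with DMSO solubilization and blank-corrected absorbance at 540 nm. CC50 is the concentration reducing A540 to 50% of control (mean, n = 6).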

Another experiment concerns KBALB cell line. Briefly: In vitro cell cytotoxicity was determined against KBALB cell line. It is filed as functional. The settings on record: Mus musculus. An outline of the steps: (§2)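 Murine KBALB or KBALB-STK cells, or Hs578Bst human fibroblasts, were grown in complete DMEM with 10% FBS and seeded at 8×10^2 cells/well. After 24 h at 37 °C in 5% CO2, compound in medium was added for 3 days. MTT was added for 4 h, formazan dissolved in DMSO, and blank-corrected A540 read. CC50 is 50% of control A540 (mean, n = 6).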

Another experiment concerns KBALB-STK. Briefly: In vitro cell cytotoxicity was determined against KBALB-STK cell line. It is filed as functional. As to conditions: Mus musculus. An outline of the steps:
as §2

A short description of experiment [3]: In vitro percent nitric oxide released from the test compound was determined as the percent of nitrite (NO2-) produced in phosphate buffered saline at 16 hr. Format: functional. In outline: (§3)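 Compound (2 mM solution) in 0.1 M phosphate buffer, pH 7.4, without L-cysteine was incubated at 37 °C for 1 or 16 h in the absence of air. It was then exposed to air for 10 min at 25 °C and mixed with an equal volume of Griess reagent (sulfanilamide/N-naphthylethylenediamine). A540 was read after 10 min. Percent NO, as nitrite, came from a 0–100 µM sodium nitrite standard curve (±SEM, n = 3).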

Experiment [4] is described as follows: In vitro percent nitric oxide released from the test compound was determined as the percent of nitrite (NO2-) produced in phosphate buffered saline at 1 hr. Format: functional. In outline: as §3
Experiment [5] is described as follows: In vitro percent nitric oxide released from the test compound was determined as the percent of nitrite (NO2-) produced in the present of L-cysteine in Phosphate buffer saline at 16 hr. Format: functional. An outline of the steps:
(§4)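 Equal volumes of 0.2 mM compound and freshly prepared 3.6 mM L-cysteine, each in 0.1 M phosphate buffer, pH 7.4, were mixed and incubated at 37 °C for 1 or 16 h in the absence of air. After 10 min air exposure at 25 °C, an equal volume of Griess reagent was added and A540 read after 10 min. Nitrite was quantified against a 0–100 µM NaNO2 curve (±SEM, n = 3).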

A short description of experiment [6]: In vitro percent nitric oxide released from the test compound was determined as the percent of nitrite (NO2-) produced in the present of L-cysteine in Phosphate buffer saline at 1 hr. Format: functional. In outline:
as §4

In another experiment the test system is Hs578Bst (Homo sapiens). Briefly: In vitro cell cytotoxicity was determined against Hs 578.Bst cell line.

SMILES strings stand for the structures.

As to `O=c1[nH]c(=O)n([C@H]2C[C@H](Oc3no[n+]([O-])c3S(=O)(=O)c3ccccc3)[C@@H](CO)O2)cc1F`, the half-maximal cytotoxic concentration (CC50) worked out at 0.24 µM with 143B [1]; 0.84 µM in the experiment on 143B [2]; 2000 nM in the experiment with EMT6; 2000 nM in the experiment on KBALB cell line; 840 nM with KBALB-STK; 4.4 µM with Hs578Bst (Homo sapiens). For the same molecule, the NO release in [3] is 0.2%; in [4], 0.4%; in [5], 73.9%; in [6] it was 41.5%.

Consider `Cc1cn([C@H]2C[C@H](O)[C@@H](COc3no[n+]([O-])c3S(=O)(=O)c3ccccc3)O2)c(=O)[nH]c1=O`, for which the CC50 amounted to 3.6 µM in the experiment on 143B [1]; 5.6 µM in the experiment with 143B [2]; 2000 nM with EMT6; 2800 nM with KBALB cell line; 4800 nM in the experiment with KBALB-STK; 6.8 µM in the experiment on Hs578Bst (Homo sapiens). Further, the NO release is 2.2% in [3], 2.2% in [4], 36.8% in [5] and 20.9% in experiment [6].

In the case of `O=c1ccn([C@H]2C[C@H](O)[C@@H](COc3no[n+]([O-])c3S(=O)(=O)c3ccccc3)O2)c(=O)[nH]1`, the CC50 with 143B [1] was 3.3 µM; in the experiment on 143B [2], 6.3 µM; in the experiment on EMT6 it was 750 nM; with KBALB cell line it was 4600 nM; in the experiment on KBALB-STK, 5400 nM; with Hs578Bst (Homo sapiens), 4.8 µM. The NO release in experiment [3] is 0.2%; in [4], 1.5%; in experiment [5], 77.9%; in [6] it was 46%.

Consider `O=c1ccn([C@H]2C[C@H](Oc3no[n+]([O-])c3S(=O)(=O)c3ccccc3)[C@@H](CO)O2)c(=O)[nH]1`, for which the half-maximal cytotoxic concentration (CC50) in the experiment with 143B [1] was 0.96 µM; with 143B [2], 2.9 µM; in the experiment with EMT6, 80 nM; with KBALB cell line, 790 nM; in the experiment on KBALB-STK, 1700 nM; in the experiment on Hs578Bst (Homo sapiens), 4.8 µM. For the same molecule, the NO release in [3] is 0.2%; in [4] it was 0.9%; in experiment [5], 85.8%; in experiment [6], 45.6%.

With `O=S(=O)(c1ccccc1)c1no[n+]([O-])c1S(=O)(=O)c1ccccc1`, the CC50 is 0.04 µM in the experiment on 143B [1]; 0.028 µM with 143B [2]; 100 nM in the experiment with EMT6; 520 nM in the experiment with KBALB cell line; 600 nM in the experiment with KBALB-STK; 0.1 µM in the experiment with Hs578Bst (Homo sapiens). The NO release in experiment [3] is 0.4%; in experiment [4], 0.2%; in experiment [5], 38.8%; in experiment [6], 22.7%.

Regarding `Cc1cn([C@H]2C[C@H](Oc3no[n+]([O-])c3S(=O)(=O)c3ccccc3)[C@@H](CO)O2)c(=O)[nH]c1=O`, the 50% cytotoxic concentration (CC50) was determined as 0.72 µM in the experiment on 143B [1]; 0.88 µM with 143B [2]; 2400 nM in the experiment on EMT6; 560 nM in the experiment on KBALB cell line; 1000 nM with KBALB-STK; 2 µM in the experiment on Hs578Bst (Homo sapiens). For the same molecule, the NO release in [3] is 0.4%; in experiment [4], 1.4%; in [5], 77.3%; in experiment [6], 39.5%.

For `O=[N+]([O-])O[C@H]1CO[C@H]2[C@@H]1OC[C@H]2O[N+](=O)[O-]` [ISOSORBIDE DINITRATE], the half-maximal cytotoxic concentration (CC50) came to 7000 µM in the experiment on 143B [1]; 7400 µM in the experiment with 143B [2]; 380000 nM with EMT6; 97000 nM in the experiment with KBALB cell line; 10000 nM in the experiment on KBALB-STK. Also, the NO release in [3] came out at 24%; in [4] it was 3.5%; in experiment [5], 2.6%; in experiment [6], 1.9%.

Take `O=c1[nH]c(=O)n([C@H]2C[C@H](O)[C@@H](CO)O2)cc1F` [FLOXURIDINE]: the CC50 with KBALB cell line came out at 95000 nM; with KBALB-STK it was 100000 nM.

`O=c1[nH]c(=O)n([C@H]2C[C@H](Oc3no[n+]([O-])c3S(=O)(=O)c3ccccc3)[C@@H](CO)O2)cc1C(F)(F)F`: the CC50 was 0.52 µM in the experiment with 143B [1]; 0.48 µM in the experiment on 143B [2]; 880 nM with EMT6; 3200 nM in the experiment on KBALB cell line; 2000 nM with KBALB-STK; 4.4 µM with Hs578Bst (Homo sapiens). Also, the NO release in experiment [3] is 0.4%; in experiment [4] it was 0.3%; in [5], 78.5%; in [6], 48.3%.

As to `O=c1[nH]c(=O)n([C@H]2C[C@H](O)[C@@H](COc3no[n+]([O-])c3S(=O)(=O)c3ccccc3)O2)cc1I`, the CC50 with 143B [1] was determined as 0.54 µM; in the experiment with 143B [2] it was 0.71 µM; in the experiment with EMT6, 1000 nM; in the experiment with KBALB cell line, 920 nM; in the experiment with KBALB-STK, 920 nM; in the experiment with Hs578Bst (Homo sapiens), 0.8 µM. For the same molecule, the NO release in experiment [3] was 9.9%; in experiment [4] it was 9.8%; in experiment [5] it was 71.9%; in experiment [6], 28.3%.

As to `COc1no[n+]([O-])c1S(=O)(=O)c1ccccc1`, the CC50 was determined as 0.07 µM with 143B [1]; 0.32 µM in the experiment with 143B [2]; 560 nM in the experiment with EMT6; 480 nM in the experiment on KBALB cell line; 440 nM in the experiment with KBALB-STK; 0.68 µM in the experiment on Hs578Bst (Homo sapiens). For the same molecule, the NO release in [3] is 1%; in experiment [4], 1.1%; in experiment [5], 44.8%; in [6] it was 12.3%.

Regarding `O=c1[nH]c(=O)n([C@H]2C[C@H](O)[C@@H](COc3no[n+]([O-])c3S(=O)(=O)c3ccccc3)O2)cc1F`, the 50% cytotoxic concentration (CC50) was 3.2 µM in the experiment with 143B [1]; 2 µM with 143B [2]; 60 nM with EMT6; 48 nM in the experiment on KBALB cell line; 60 nM in the experiment with KBALB-STK; 0.076 µM in the experiment on Hs578Bst (Homo sapiens). Further, the NO release in experiment [3] was 0.7%; in experiment [4], 0.8%; in experiment [5] it was 68.7%; in experiment [6] it was 41.6%.

On to `Cc1cn([C@H]2C[C@H](O)[C@@H](CO)O2)c(=O)[nH]c1=O` [DOXRIBTIMINE], for which the CC50 in the experiment with 143B [1] came to 600 µM; in the experiment with 143B [2], 700 µM; in the experiment on KBALB cell line, 970000 nM; with KBALB-STK it was 650000 nM.

In the case of `O=c1[nH]c(=O)n([C@H]2C[C@H](Oc3no[n+]([O-])c3S(=O)(=O)c3ccccc3)[C@@H](CO)O2)cc1I`, the CC50 amounted to 0.56 µM in the experiment with 143B [1]; 1.3 µM in the experiment with 143B [2]; 80 nM with EMT6; 380 nM in the experiment on KBALB cell line; 400 nM in the experiment on KBALB-STK; 0.8 µM in the experiment with Hs578Bst (Homo sapiens). Also, the NO release in experiment [3] stood at 0.4%; in experiment [4] it was 1.2%; in experiment [5], 74.8%; in experiment [6], 39.8%.

Take `O=c1[nH]c(=O)n([C@H]2C[C@H](O)[C@@H](CO)O2)cc1I` [IDOXURIDINE]: the CC50 amounted to 90 µM with 143B [1]; 100 µM in the experiment on 143B [2]; 0.009 nM in the experiment with EMT6; 0.06 nM in the experiment on KBALB cell line; 0.088 nM in the experiment with KBALB-STK.

The term CC50 denotes the concentration giving 50% cytotoxicity. Read a low CC50 as greater toxicity to the cells.
